Experimental findings from ChEMBL document CHEMBL1781932 (J Med Chem, 2011) are described below.

Data set [1] in a line: Clearance in Sprague-Dawley rat at 1 mg/kg, iv administered as single dose measured after 24 to 48 hrs. The class given is ADME, organism-based. Details: dose 1 mg/kg, route intravenous. The following applies: in vivo. Put shortly: (§1)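 Sprague-Dawley rats (n = 3) were fasted overnight (minimum 12 h) and given a single dose, iv 1 mg/kg or oral 10 mg/kg, in sterile water. Samples were taken over 24–48 h. PK parameters came from noncompartmental analysis.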

In data set [2] the test system is Klebsiella pneumoniae. Description: Antimicrobial activity against tetracycline-susceptible Klebsiella pneumoniae isolate 109 by CLSI dilution method. The data set is classed as functional. Put shortly:
(§2)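 Broth microdilution per CLSI in fresh cation-adjusted Mueller Hinton broth, kept at 4 °C before testing, with defibrinated horse blood added as appropriate. Strains were from ATCC. MIC in µg/mL. Runs were accepted when comparator antibiotics against ATCC quality-control strains fell within recommended ranges.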

Data set [3] has as its system Klebsiella pneumoniae. Description: Antimicrobial activity against tetracycline-resistant Klebsiella pneumoniae isolate 153 harboring tetA gene by CLSI dilution method. The data set is classed as functional.
For data set [4], the system named is Enterococcus faecalis. Put plainly: Antimicrobial activity against tetracycline-resistant Enterococcus faecalis isolate 159 harboring […] gene by CLSI dilution method. The class given is functional.
The test system of data set [5] is Staphylococcus aureus. Description: Antimicrobial activity against tetracycline-susceptible Staphylococcus aureus isolate 101 by CLSI dilution method. The data set is classed as functional.
Data set [6] in a line: Apparent volume of distribution in Sprague-Dawley rat at 1 mg/kg, iv administered as single dose measured after 24 to 48 hrs. As to conditions: in vivo.
Data set [7] can be described thus: AUC (0 to infinity) in Sprague-Dawley rat at 1 mg/kg, iv administered as single dose measured after 24 to 48 hrs. The class given is ADME, organism-based. The arrangement: time infinity, dose 1 mg/kg, route intravenous. As to conditions: plasma. Put shortly:
as §1

The test system of data set [8] is Enterobacter cloacae. Description: Antimicrobial activity against tetracycline-susceptible Enterobacter cloacae isolate 108 by CLSI dilution method. The data set is classed as functional. Put shortly:
as §2

The subject of data set [9] is Acinetobacter baumannii. Description: Antimicrobial activity against tetracycline-susceptible Acinetobacter baumannii isolate 110 by CLSI dilution method. The data set is classed as functional. Put shortly:
as §2

Data set [10] is described as follows: Cmax in Sprague-Dawley rat at 1 mg/kg, iv administered as single dose measured after 24 to 48 hrs. The data set is classed as ADME, organism-based. The arrangement: dose 1 mg/kg, route intravenous. The following applies: in vivo. Put shortly:
as §1

Data set [11] deals with Rattus norvegicus. Put plainly: Oral bioavailability in Sprague-Dawley rat at 10 mg/kg administered as single dose. The data set is classed as ADME, organism-based. As to conditions: in vivo. Put shortly:
as §1

Data set [12] has as its system Enterococcus faecalis. Description: Antimicrobial activity against tetracycline-susceptible Enterococcus faecalis isolate 103 by CLSI dilution method. The data set is classed as functional. The essentials: as §2
The test system of data set [13] is Escherichia coli. Description: Antimicrobial activity against tetracycline-susceptible Escherichia coli isolate 107 by CLSI dilution method. The data set is classed as functional. Put shortly: as §2
Data set [14] deals with Escherichia coli. Put plainly: Antimicrobial activity against tetracycline-resistant Escherichia coli isolate 155 harboring tetA gene by CLSI dilution method. The class given is functional.
The nature of data set [15]: Elimination half life in Sprague-Dawley rat at 1 mg/kg, iv administered as single dose. The class given is ADME, organism-based. Details: dose 1 mg/kg, route intravenous. As to conditions: in vivo, read-out: beta t1/2 (converted). The essentials: as §1
Data set [16] has as its system Streptococcus pneumoniae. Description: Antimicrobial activity against tetracycline-resistant Streptococcus pneumoniae isolate 160 harboring tetM gene by CLSI dilution method. The class given is functional.
The test system of data set [17] is Staphylococcus aureus. Description: Antimicrobial activity against tetracycline-susceptible Staphylococcus aureus Smith isolate 100 infected in po dosed mouse systemic infection model assessed as survival of mouse administered 60 mins post infection measured after 48 hrs. The data set is classed as functional. As to conditions: Smith isolate 100, po, read-out: PD50. The essentials: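 Mouse septicemia model with S. aureus ATCC 13709 in 5% mucin, inoculated intraperitoneally at 2.1×10^6 cfu/mouse. Oral gavage dosing began 60 min post-infection at 0.3–30 mg/kg in sterile water, 6 mice/dose group, with untreated infection controls. Survival was assessed over 48 h. PD50 was obtained by Probit analysis with 95% CI.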

Data set [18] has as its system Staphylococcus aureus. Put plainly: Antimicrobial activity against tetracycline-resistant Staphylococcus aureus isolate 158 harboring tetK gene by CLSI dilution method. The class given is functional.
Data set [19] deals with Pseudomonas aeruginosa. Put plainly: Antimicrobial activity against tetracycline-susceptible Pseudomonas aeruginosa isolate 111 by CLSI dilution method. The data set is classed as functional. Put shortly: as §2
Data set [20] relates to Staphylococcus aureus. Put plainly: Antimicrobial activity against methicillin-, tetracycline-resistant Staphylococcus aureus isolate 161 harboring tetM gene by CLSI dilution method. The data set is classed as functional.
Data set [21] has as its system Staphylococcus aureus. Description: Antimicrobial activity against tetracycline-susceptible Staphylococcus aureus Smith isolate 100 infected in iv dosed mouse systemic infection model assessed as survival of mouse administered 60 mins post infection measured up to 48 hrs. The data set is classed as functional. The following applies: Smith isolate 100, iv, read-out: PD50. Put shortly:
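Mouse septicemia model with S. aureus ATCC 13709 mixed with 5% mucin, given intraperitoneally at 2.1×10^6 cfu/mouse. Compound was dosed intravenously 60 min after infection at 0.3–30 mg/kg in sterile water, 6 mice/dose group, with untreated infection controls. Survival was followed over 48 h. PD50 was derived by Probit analysis with 95% CI.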

The test system of data set [22] is Streptococcus pneumoniae. Put plainly: Antimicrobial activity against tetracycline-susceptible Streptococcus pneumoniae isolate 106 by CLSI dilution method. The data set is classed as functional. Put shortly: as §2
In data set [23] the test system is Staphylococcus aureus. Description: Antimicrobial activity against tetracycline-susceptible Staphylococcus aureus Smith isolate 100 by CLSI dilution method. The class given is functional.

Values after ≈ are worked out from the molar mass of the structure shown.

In general, clearance refers to the volume of plasma or blood freed of the substance per unit of time. Low values mean inefficient removal, high ones efficient removal. As usually defined, the MIC is the least concentration at which growth counts as inhibited. Broadly, the AUC(0-inf) is the area under the concentration-time curve extrapolated to infinity. A higher AUC(0-inf) goes with high exposure. Usually Cmax stands for the peak of the concentration-time curve. In the case of `CN(C)[C@@H]1C(O)=C(C(N)=O)C(=O)[C@@]2(O)C(O)=C3C(=O)c4c(cc5ccc(CN6CC(F)C6)cc5c4O)C[C@H]3C[C@@H]12`, the clearance in data set [1] amounted to 4.82 mL/min/kg. Further, the MIC in [2] came out at 8 µg/mL (≈ 14.5 µM); in data set [3], 16 µg/mL (≈ 29 µM); in data set [4], 2 µg/mL (≈ 3.63 µM); in data set [5], 0.5 µg/mL (≈ 0.907 µM); in data set [8], 8 µg/mL (≈ 14.5 µM); in [9] it was 1 µg/mL (≈ 1.81 µM). Besides, the minimal inhibitory concentration (MIC) in [12] was 0.5 µg/mL (≈ 0.907 µM); in data set [13], 2 µg/mL (≈ 3.63 µM); in data set [14], 8 µg/mL (≈ 14.5 µM); in data set [16], 0.25 µg/mL (≈ 0.453 µM); in data set [18], 0.5 µg/mL (≈ 0.907 µM); in [19] it was > 32 µg/mL. Also, the minimum inhibitory concentration (MIC) in data set [20] is 2 µg/mL (≈ 3.63 µM); in data set [22], 0.125 µg/mL (≈ 0.227 µM). Also, in data set [6], the Vd turned out to be 1.4 L/kg. This molecule also displayed an area under the curve AUC(0-inf) in [7] of 3460 ng·h/mL. In addition, the peak level in data set [10] (Cmax) was 814 ng/mL. In addition, the F in data set [11] was determined as 18%. In [15], the half-life is 3.35 h. Also, the ED50 amounted to 12.2 mg/kg in [17] and 0.36 mg/kg in [21].
Regarding `COc1c2c(c(O)c3cc(CN4CCC4)ccc13)C(=O)C1=C(O)[C@]3(O)C(=O)C(C(N)=O)=C(O)[C@@H](N(C)C)[C@@H]3C[C@@H]1C2`, the MIC was 0.0625 µg/mL (≈ 0.111 µM) in [23]; 1 µg/mL (≈ 1.77 µM) in data set [2]; 8 µg/mL (≈ 14.2 µM) in data set [3]; 1 µg/mL (≈ 1.77 µM) in data set [4]; 0.0625 µg/mL (≈ 0.111 µM) in [5]; 1 µg/mL (≈ 1.77 µM) in data set [8]. Also, the minimum inhibitory concentration (MIC) in [9] amounted to 1 µg/mL (≈ 1.77 µM); in [12], 0.0625 µg/mL (≈ 0.111 µM); in [13] it was 0.25 µg/mL (≈ 0.444 µM); in data set [14] it was 8 µg/mL (≈ 14.2 µM); in [16], 0.0625 µg/mL (≈ 0.111 µM); in data set [18] it was 0.0625 µg/mL (≈ 0.111 µM). The minimal inhibitory concentration (MIC) was 32 µg/mL (≈ 56.8 µM) in data set [19], 0.5 µg/mL (≈ 0.887 µM) in data set [20] and 0.0156 µg/mL (≈ 0.0277 µM) in data set [22]. Besides, the clearance in [1] is 10.2 mL/min/kg. In addition, the Vd in data set [6] was 4.65 L/kg. In data set [7], this molecule showed an AUC(0-inf) of 1650 ng·h/mL. Moreover, the Cmax in data set [10] was found to be 618 ng/mL. The half-life in [15] is 5.26 h. For the same molecule, the ED50 is > 20 mg/kg in [17] and 0.36 mg/kg in [21].
